Experimental data: ChEMBL document CHEMBL5058577, “EUbOPEN Chemogenomics Library 2 (Multiplex)” (2022)

Test system: Fibroblast
Assay: Multiplex assay against human fibroblast
Type: toxicity, cell-based
Method in brief: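 Tubulin, mitochondrial-mass and membrane-permeability phenotypes are per cents of healthy-nucleus cells. Cells were gated by CellPathfinder machine learning into Hoechst high-intensity objects or normal cells, normal cells into healthy, pyknosed or fragmented nuclei, and pyknosed cells into mitotic or apoptotic. Before that, live cells stained at seeding with Hoechst33342, BioTracker Green Microtubule Cytoskeleton Dye, MitoTracker Red and Annexin V Alexa Fluor 680 were imaged on a CQ1 microscope at 37°C and 5% CO2 after compound addition.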

[1] = 12 h, 1 µM, compound concentration 1 uM, replicate 1
[2] = 12 h, 1 µM, compound concentration 1 uM, replicate 2
[3] = 12 h, 10 µM, compound concentration 10 uM, replicate 1
[4] = 12 h, 10 µM, compound concentration 10 uM, replicate 2
[5] = 24 h, 1 µM, compound concentration 1 uM, replicate 1
[6] = 24 h, 1 µM, compound concentration 1 uM, replicate 2
[7] = 24 h, 10 µM, compound concentration 10 uM, replicate 1
[8] = 24 h, 10 µM, compound concentration 10 uM, replicate 2
[9] = 48 h, 1 µM, compound concentration 1 uM, replicate 1
[10] = 48 h, 1 µM, compound concentration 1 uM, replicate 2
[11] = 48 h, 10 µM, compound concentration 10 uM, replicate 1
[12] = 48 h, 10 µM, compound concentration 10 uM, replicate 2

CC[C@H]1OC(=O)[C@H](C)[C@@H](O[C@H]2C[C@@](C)(OC)[C@@H](O)[C@H](C)O2)[C@H](C)[C@@H](O[C@@H]2O[C@H](C)C[C@H](N(C)C)[C@H]2O)[C@@]2(C)CC(C)=C(O2)[C@H](C)[C@@H](O)[C@]1(C)O
Population Apoptotic (%) [1]: 37%
Population Fragmented Nuclei (%) [1]: 13%
Population Healthy Nuclei (%) [1]: 72%
Population Hoechst High Intensity Objects (%) [1]: 2%
Population Membrane Permeable-Phenotype (%) [1]: 0%
Population Mitochondria Different-Phenotype (%) [1]: 8%
Population Mitotic Cells (%) [1]: 62%
Population Normal (%) [1]: 97%
Population Pyknosed Nuclei (%) [1]: 13%
Population Tubulin-Different-Phenotype (%) [1]: 40%
Total Cell Count [1]: 176
Population Apoptotic (%) [2]: 46%
Population Fragmented Nuclei (%) [2]: 23%
Population Healthy Nuclei (%) [2]: 57%
Population Hoechst High Intensity Objects (%) [2]: 3%
Population Membrane Permeable-Phenotype (%) [2]: 9%
Population Mitochondria Different-Phenotype (%) [2]: 6%
Population Mitotic Cells (%) [2]: 53%
Population Normal (%) [2]: 96%
Population Pyknosed Nuclei (%) [2]: 18%
Population Tubulin-Different-Phenotype (%) [2]: 53%
Total Cell Count [2]: 170
Population Apoptotic (%) [3]: 48%
Population Fragmented Nuclei (%) [3]: 24%
Population Healthy Nuclei (%) [3]: 63%
Population Hoechst High Intensity Objects (%) [3]: 3%
Population Membrane Permeable-Phenotype (%) [3]: 0%
Population Mitochondria Different-Phenotype (%) [3]: 25%
Population Mitotic Cells (%) [3]: 52%
Population Normal (%) [3]: 96%
Population Pyknosed Nuclei (%) [3]: 12%
Population Tubulin-Different-Phenotype (%) [3]: 86%
Total Cell Count [3]: 205
Population Apoptotic (%) [4]: 40%
Population Fragmented Nuclei (%) [4]: 41%
Population Healthy Nuclei (%) [4]: 33%
Population Hoechst High Intensity Objects (%) [4]: 4%
Population Membrane Permeable-Phenotype (%) [4]: 14%
Population Mitochondria Different-Phenotype (%) [4]: 11%
Population Mitotic Cells (%) [4]: 59%
Population Normal (%) [4]: 95%
Population Pyknosed Nuclei (%) [4]: 25%
Population Tubulin-Different-Phenotype (%) [4]: 73%
Total Cell Count [4]: 133
Population Apoptotic (%) [5]: 52%
Population Fragmented Nuclei (%) [5]: 18%
Population Healthy Nuclei (%) [5]: 69%
Population Hoechst High Intensity Objects (%) [5]: 4%
Population Membrane Permeable-Phenotype (%) [5]: 0%
Population Mitochondria Different-Phenotype (%) [5]: 7%
Population Mitotic Cells (%) [5]: 47%
Population Normal (%) [5]: 95%
Population Pyknosed Nuclei (%) [5]: 12%
Population Tubulin-Different-Phenotype (%) [5]: 45%
Total Cell Count [5]: 173
Population Apoptotic (%) [6]: 46%
Population Fragmented Nuclei (%) [6]: 29%
Population Healthy Nuclei (%) [6]: 52%
Population Hoechst High Intensity Objects (%) [6]: 3%
Population Membrane Permeable-Phenotype (%) [6]: 7%
Population Mitochondria Different-Phenotype (%) [6]: 5%
Population Mitotic Cells (%) [6]: 53%
Population Normal (%) [6]: 96%
Population Pyknosed Nuclei (%) [6]: 17%
Population Tubulin-Different-Phenotype (%) [6]: 36%
Total Cell Count [6]: 176
Population Apoptotic (%) [7]: 52%
Population Fragmented Nuclei (%) [7]: 22%
Population Healthy Nuclei (%) [7]: 69%
Population Hoechst High Intensity Objects (%) [7]: 2%
Population Membrane Permeable-Phenotype (%) [7]: 0%
Population Mitochondria Different-Phenotype (%) [7]: 37%
Population Mitotic Cells (%) [7]: 47%
Population Normal (%) [7]: 97%
Population Pyknosed Nuclei (%) [7]: 8%
Population Tubulin-Different-Phenotype (%) [7]: 89%
Total Cell Count [7]: 199
Population Apoptotic (%) [8]: 46%
Population Fragmented Nuclei (%) [8]: 40%
Population Healthy Nuclei (%) [8]: 39%
Population Hoechst High Intensity Objects (%) [8]: 1%
Population Membrane Permeable-Phenotype (%) [8]: 8%
Population Mitochondria Different-Phenotype (%) [8]: 12%
Population Mitotic Cells (%) [8]: 53%
Population Normal (%) [8]: 98%
Population Pyknosed Nuclei (%) [8]: 20%
Population Tubulin-Different-Phenotype (%) [8]: 81%
Total Cell Count [8]: 127
Population Apoptotic (%) [9]: 55%
Population Fragmented Nuclei (%) [9]: 17%
Population Healthy Nuclei (%) [9]: 71%
Population Hoechst High Intensity Objects (%) [9]: 3%
Population Membrane Permeable-Phenotype (%) [9]: 0%
Population Mitochondria Different-Phenotype (%) [9]: 9%
Population Mitotic Cells (%) [9]: 44%
Population Normal (%) [9]: 96%
Population Pyknosed Nuclei (%) [9]: 11%
Population Tubulin-Different-Phenotype (%) [9]: 57%
Total Cell Count [9]: 168
Population Apoptotic (%) [10]: 56%
Population Fragmented Nuclei (%) [10]: 32%
Population Healthy Nuclei (%) [10]: 54%
Population Hoechst High Intensity Objects (%) [10]: 2%
Population Membrane Permeable-Phenotype (%) [10]: 7%
Population Mitochondria Different-Phenotype (%) [10]: 5%
Population Mitotic Cells (%) [10]: 43%
Population Normal (%) [10]: 97%
Population Pyknosed Nuclei (%) [10]: 13%
Population Tubulin-Different-Phenotype (%) [10]: 56%
Total Cell Count [10]: 173
Population Apoptotic (%) [11]: 84%
Population Fragmented Nuclei (%) [11]: 24%
Population Healthy Nuclei (%) [11]: 68%
Population Hoechst High Intensity Objects (%) [11]: 8%
Population Membrane Permeable-Phenotype (%) [11]: 0%
Population Mitochondria Different-Phenotype (%) [11]: 40%
Population Mitotic Cells (%) [11]: 15%
Population Normal (%) [11]: 91%
Population Pyknosed Nuclei (%) [11]: 6%
Population Tubulin-Different-Phenotype (%) [11]: 91%
Total Cell Count [11]: 216
Population Apoptotic (%) [12]: 58%
Population Fragmented Nuclei (%) [12]: 43%
Population Healthy Nuclei (%) [12]: 47%
Population Hoechst High Intensity Objects (%) [12]: 7%
Population Membrane Permeable-Phenotype (%) [12]: 6%
Population Mitochondria Different-Phenotype (%) [12]: 8%
Population Mitotic Cells (%) [12]: 41%
Population Normal (%) [12]: 92%
Population Pyknosed Nuclei (%) [12]: 9%
Population Tubulin-Different-Phenotype (%) [12]: 78%
Total Cell Count [12]: 139

CN1CCN(c2nc3cc(C(F)(F)F)ccc3n3cccc23)CC1.O=C(O)/C=C\C(=O)O.O=C(O)/C=C\C(=O)O
Population Apoptotic (%) [1]: 50%
Population Fragmented Nuclei (%) [1]: 18%
Population Healthy Nuclei (%) [1]: 71%
Population Hoechst High Intensity Objects (%) [1]: 0%
Population Membrane Permeable-Phenotype (%) [1]: 0%
Population Mitochondria Different-Phenotype (%) [1]: 5%
Population Mitotic Cells (%) [1]: 50%
Population Normal (%) [1]: 99%
Population Pyknosed Nuclei (%) [1]: 9%
Population Tubulin-Different-Phenotype (%) [1]: 27%
Total Cell Count [1]: 146
Population Apoptotic (%) [2]: 26%
Population Fragmented Nuclei (%) [2]: 24%
Population Healthy Nuclei (%) [2]: 46%
Population Hoechst High Intensity Objects (%) [2]: 6%
Population Membrane Permeable-Phenotype (%) [2]: 6%
Population Mitochondria Different-Phenotype (%) [2]: 4%
Population Mitotic Cells (%) [2]: 73%
Population Normal (%) [2]: 93%
Population Pyknosed Nuclei (%) [2]: 30%
Population Tubulin-Different-Phenotype (%) [2]: 47%
Total Cell Count [2]: 107
Population Apoptotic (%) [3]: 40%
Population Fragmented Nuclei (%) [3]: 29%
Population Healthy Nuclei (%) [3]: 59%
Population Hoechst High Intensity Objects (%) [3]: 2%
Population Membrane Permeable-Phenotype (%) [3]: 0%
Population Mitochondria Different-Phenotype (%) [3]: 25%
Population Mitotic Cells (%) [3]: 59%
Population Normal (%) [3]: 97%
Population Pyknosed Nuclei (%) [3]: 10%
Population Tubulin-Different-Phenotype (%) [3]: 69%
Total Cell Count [3]: 207
Population Apoptotic (%) [4]: 60%
Population Fragmented Nuclei (%) [4]: 35%
Population Healthy Nuclei (%) [4]: 41%
Population Hoechst High Intensity Objects (%) [4]: 4%
Population Membrane Permeable-Phenotype (%) [4]: 4%
Population Mitochondria Different-Phenotype (%) [4]: 38%
Population Mitotic Cells (%) [4]: 40%
Population Normal (%) [4]: 95%
Population Pyknosed Nuclei (%) [4]: 22%
Population Tubulin-Different-Phenotype (%) [4]: 85%
Total Cell Count [4]: 117
Population Apoptotic (%) [5]: 66%
Population Fragmented Nuclei (%) [5]: 16%
Population Healthy Nuclei (%) [5]: 72%
Population Hoechst High Intensity Objects (%) [5]: 1%
Population Membrane Permeable-Phenotype (%) [5]: 0%
Population Mitochondria Different-Phenotype (%) [5]: 2%
Population Mitotic Cells (%) [5]: 33%
Population Normal (%) [5]: 98%
Population Pyknosed Nuclei (%) [5]: 10%
Population Tubulin-Different-Phenotype (%) [5]: 23%
Total Cell Count [5]: 142
Population Apoptotic (%) [6]: 40%
Population Fragmented Nuclei (%) [6]: 35%
Population Healthy Nuclei (%) [6]: 42%
Population Hoechst High Intensity Objects (%) [6]: 6%
Population Membrane Permeable-Phenotype (%) [6]: 7%
Population Mitochondria Different-Phenotype (%) [6]: 7%
Population Mitotic Cells (%) [6]: 59%
Population Normal (%) [6]: 93%
Population Pyknosed Nuclei (%) [6]: 22%
Population Tubulin-Different-Phenotype (%) [6]: 43%
Total Cell Count [6]: 104
Population Apoptotic (%) [7]: 77%
Population Fragmented Nuclei (%) [7]: 24%
Population Healthy Nuclei (%) [7]: 64%
Population Hoechst High Intensity Objects (%) [7]: 6%
Population Membrane Permeable-Phenotype (%) [7]: 0%
Population Mitochondria Different-Phenotype (%) [7]: 32%
Population Mitotic Cells (%) [7]: 22%
Population Normal (%) [7]: 93%
Population Pyknosed Nuclei (%) [7]: 10%
Population Tubulin-Different-Phenotype (%) [7]: 75%
Total Cell Count [7]: 214
Population Apoptotic (%) [8]: 63%
Population Fragmented Nuclei (%) [8]: 37%
Population Healthy Nuclei (%) [8]: 43%
Population Hoechst High Intensity Objects (%) [8]: 1%
Population Membrane Permeable-Phenotype (%) [8]: 6%
Population Mitotic Cells (%) [8]: 36%
Population Normal (%) [8]: 98%
Population Pyknosed Nuclei (%) [8]: 19%
Population Tubulin-Different-Phenotype (%) [8]: 86%
Total Cell Count [8]: 117
Population Apoptotic (%) [9]: 44%
Population Fragmented Nuclei (%) [9]: 25%
Population Healthy Nuclei (%) [9]: 63%
Population Hoechst High Intensity Objects (%) [9]: 2%
Population Membrane Permeable-Phenotype (%) [9]: 1%
Population Mitochondria Different-Phenotype (%) [9]: 2%
Population Mitotic Cells (%) [9]: 55%
Population Normal (%) [9]: 97%
Population Pyknosed Nuclei (%) [9]: 11%
Population Tubulin-Different-Phenotype (%) [9]: 22%
Total Cell Count [9]: 162
Population Apoptotic (%) [10]: 42%
Population Fragmented Nuclei (%) [10]: 37%
Population Healthy Nuclei (%) [10]: 40%
Population Hoechst High Intensity Objects (%) [10]: 3%
Population Membrane Permeable-Phenotype (%) [10]: 0%
Population Mitotic Cells (%) [10]: 57%
Population Normal (%) [10]: 96%
Population Pyknosed Nuclei (%) [10]: 21%
Population Tubulin-Different-Phenotype (%) [10]: 57%
Total Cell Count [10]: 102
Population Apoptotic (%) [11]: 77%
Population Fragmented Nuclei (%) [11]: 22%
Population Healthy Nuclei (%) [11]: 68%
Population Hoechst High Intensity Objects (%) [11]: 7%
Population Membrane Permeable-Phenotype (%) [11]: 0%
Population Mitochondria Different-Phenotype (%) [11]: 28%
Population Mitotic Cells (%) [11]: 22%
Population Normal (%) [11]: 92%
Population Pyknosed Nuclei (%) [11]: 9%
Population Tubulin-Different-Phenotype (%) [11]: 77%
Total Cell Count [11]: 211
Population Apoptotic (%) [12]: 63%
Population Fragmented Nuclei (%) [12]: 33%
Population Healthy Nuclei (%) [12]: 57%
Population Hoechst High Intensity Objects (%) [12]: 5%
Population Membrane Permeable-Phenotype (%) [12]: 1%
Population Mitochondria Different-Phenotype (%) [12]: 23%
Population Mitotic Cells (%) [12]: 36%
Population Normal (%) [12]: 94%
Population Tubulin-Different-Phenotype (%) [12]: 85%
Total Cell Count [12]: 118
